Test results published in publication PMC2232892 (The Journal of General Physiology, 2000).
Like-named read-outs stand apart in the source and are kept apart here.

What was measured:
RBK1 (rKv1.1) channels = details: ref Newland et al. 1992; cited from earlier work
T449Y Shaker channels [1] = target: T1, T449Y Shaker channels (Drosophila melanogaster, UniProt P08510, DEL6-46/T449Y); details: ref Heginbotham and MacKinnon 1992; cited from earlier work
T449Y Shaker channels [2] = target: T1, T449Y Shaker channels; type: cell-based
Summary of the method: (§1)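 Oocytes were defolliculated for 60–90 min with 2 mg/ml collagenase in Ca-free OR-2, injected with channel RNA, and held at 18°C in ND-96 with penicillin/streptomycin. Inside-out or outside-out macropatches were recorded 1–5 d later at 20–22°C, filtered at 5 kHz. External solution (mM): 5 KCl, 135 NMDG-Cl, 2 CaCl2, 2 MgCl2, 10 HEPES, pH 7.2. Internal solution: 110 KCl, 25 KOH, 10 EGTA, 10 HEPES, pH 7.2.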

Shaker B, ShB Δ6-46 [3] = target: T2, Shaker B, ShB Δ6-46 (Drosophila melanogaster, UniProt P08510, DEL6-46); type: cell-based; details: for Kd: read-out: apparent Kd for external TEA block
Summary of the method: as §1

Shaker B, ShB Δ6-46 [4] = target: T2, Shaker B, ShB Δ6-46; details: wild-type Shaker channels; ref Heginbotham and MacKinnon 1992; Newland et al. 1992; cited from earlier work

Row | interaction parameter Q (external vs internal TEA) (T449Y Shaker channels [2]; K+ solutions) | current blocked by 2 mM internal TEA (T449Y Shaker channels [2]; absence of external TEA) | current blocked by 2 mM internal TEA (T449Y Shaker channels [2]; presence of 1 mM external TEA) | interaction parameter Q (external TEA antagonism of internal TEA block) (Shaker B, ShB Δ6-46 [3]; K+ solutions, 0-100 mM external TEA, Ko = 17 mM, 0 mV) | interaction parameter Q (external vs internal TEA) (Shaker B, ShB Δ6-46 [3]; Rb+ solutions) | Kd (Shaker B, ShB Δ6-46 [3]; 20 mM internal K+ and 50 mM internal Na+) | Kd (Shaker B, ShB Δ6-46 [3]; 50 mM internal K+ (data not shown)) | Kd (Shaker B, ShB Δ6-46 [3]; 115 mM internal Na+ (20 mM K+)) | block by 0.25 mM external gallamine compared with wild-type channels (T449Y Shaker channels [2]; same concentration as on wild-type, reduced voltage sensitivity) | apparent zδ (voltage dependence of block, Woodhull equation) (Shaker B, ShB Δ6-46 [3]; 0.25 mM external gallamine, wild-type channels) | interaction parameter Q (external gallamine antagonism of internal TEA block) (Shaker B, ShB Δ6-46 [3]; K+ solutions, several external gallamine concentrations) | Compound | interaction parameter Q (external vs internal TEA) (RBK1 (rKv1.1) channels) | electrical distance of external block (T449Y Shaker channels [1]) | δ (electrical distance of external block) (Shaker B, ShB Δ6-46 [4])
1 | 5.2 | 77 ± 0.4% | 64 ± 7% | 4.6 | 1 | 7.5 ± 0.85 mM | 17.6 ± 2.7 mM | 7.6 ± 1.2 mM | – | – | – | CC[N+](CC)(CC)CC [TEA, tetraethylammonium] | 5.3 | 0.04 | ~0.15
2 | – | – | – | – | – | – | – | – | considerably more effective | 0.28 | 2 | CC[N+](CC)(CC)CCOc1cccc(OCC[N+](CC)(CC)CC)c1OCC[N+](CC)(CC)CC [gallamine, Gallamine triethiode] | – | – | –
